Rows were chosen to be rich in hits. Some 2.9% of all compounds tested hit in one or more screens of this group.
NRP1-CendR mod: modulators of CendR peptide binding to NRP-1, primary screen, biochemical, fluorescence polarization, uHTS; AID 602438, 2012; FAM-RPARPAR peptide binding to NRP-1; Neuropilin-1 (Homo sapiens), O14786; inhibition, % at 25 µM; 0.85% of 360,000 active;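 active means inhibition or corrected inhibition above about 18%, plus a signal ratio from 0.5 to 1.5, limit read from the data, passing the limit was not always enough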
DDE Tn6 FP inh: inhibitors of Tn6 peptide binding to fibrin DD(E), primary screen, biochemical, fluorescence polarization, human fibrin, Tn6 probe; Fibrinogen beta chain (Homo sapiens), P02675; Fibrin DD(E) TRITC-Tn6 fluorescence polarization displacement; inhibition, % at 8.3 µM; 0.21% of 370,000 active; AID 720509, 2013;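 active means inhibition above a per-campaign cutoff: mean of compounds within control limits plus 3 SD, cut at about 15% in these data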;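 further: 0% = median of all compound wells on the plate and 100% = blocking peptide control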
Target sequence (P02675 whole entry, looked up): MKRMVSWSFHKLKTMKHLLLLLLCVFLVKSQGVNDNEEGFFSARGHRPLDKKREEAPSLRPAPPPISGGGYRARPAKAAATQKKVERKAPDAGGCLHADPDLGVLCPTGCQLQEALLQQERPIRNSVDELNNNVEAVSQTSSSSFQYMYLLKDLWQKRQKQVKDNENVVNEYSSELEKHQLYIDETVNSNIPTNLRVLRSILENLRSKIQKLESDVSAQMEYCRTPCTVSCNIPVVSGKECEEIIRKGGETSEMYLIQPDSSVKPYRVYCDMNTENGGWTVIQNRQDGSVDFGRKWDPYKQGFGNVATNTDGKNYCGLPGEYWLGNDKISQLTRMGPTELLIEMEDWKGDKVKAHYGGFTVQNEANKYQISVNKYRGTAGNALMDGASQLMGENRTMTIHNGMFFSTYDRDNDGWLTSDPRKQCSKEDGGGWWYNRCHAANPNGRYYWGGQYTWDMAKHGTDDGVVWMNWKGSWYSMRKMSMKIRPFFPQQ
CRFR2-BP antag: antagonists of CRF-BP/CRF-R2 complex, primary screen, cell-based, HEK293, calcium dye fluorescence, uHTS | CRF-induced calcium fluorescence | inhibition, % at 11.8 µM | 0.59% of 350,000 active;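 active means inhibition of the ligand-induced calcium signal above about 50% at the single tested concentration, limit read from the data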
proKLK7 act: proKLK7 zymogen activators, primary screen, biochemical, fluorescence intensity | activation, % at 7 µM | 0.9% of 370,000 active | Kallikrein-7 (Homo sapiens), P49862 | purified proKLK7, EDANS-DABCYL substrate fluorescence; 100% is mature enzyme control, 0% vehicle;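 active means activation above the mean of all tested compounds plus 3 SD, computed per campaign excluding outliers beyond control limits, cut at about 13% in these data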
CRFBP-R2 agonist: agonists of CRF-BP/CRF-R2 complex, primary screen, cell-based, HEK293, calcium dye fluorescence, uHTS; calcium dye fluorescence (FLIPR); percent of saturating CRF peptide response; activation, % at 13.2 µM; 0.46% of 350,000 active; AID 588473, 2011;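 active means activation of at least 50%, plus an integration ratio under a set limit after plate pattern correction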;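 further: plate controls were neutral control wells without compound for no effect and CRF at EC100 for full effect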
DDE Tn7 FP inh: inhibitors of Tn7 peptide binding to fibrin DD(E), primary screen, biochemical, fluorescence polarization, human fibrin, Tn7 probe. FP displacement of FITC-Tn7 peptide from fibrin DD(E); 0% = median of compound wells per plate. inhibition, % at 8.3 µM. 0.13% of 370,000 active. AID 720508, 2013;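 active means inhibition above the mean of compounds falling within the control limits plus 3 SD of them, cut at about 14% in these data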;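 further: 0% = plate median of compound wells and 100% = 10 µM Aha-Tn7 peptide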
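Test system: human clot-derived fibrin DD(E) complex / Quantity: 2 µM final DD(E) protein / Incubation: 10 min plus 3 h, room temperature / Measured by: fluorescence polarization / Benchmarks: high control of 10 µM Aha-Tn7 peptide / Replicates: singlicate testing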
The depositor's hits bear a star; · = no result shown.

SMILES	NRP1-CendR mod	DDE Tn6 FP inh	CRFR2-BP antag	proKLK7 act	CRFBP-R2 agonist	DDE Tn7 FP inh
COC(=O)C1CN(Cc2cn(Cc3ccc(F)cc3)nn2)CCS(=O)(=O)N1Cc1ccccc1 (stereo not drawn)	·	-6	·	0	·	4
Cc1ccc(NC(=O)c2cc(-c3cc(F)ccc3OCC3CCCO3)n[nH]2)cc1NS(C)(=O)=O (stereo not drawn)	28*	9	·	1	·	-2
COC(=O)[C@]1(CNC(=O)C(C)(C)C)CC(=O)N(C)[C@@H]1c1ccccc1	·	3	·	0	·	-11
CCn1nc(-c2ccccc2)c2nc3ccccc3nc21	94	-1	-188	3	160*	2
COc1ccc(Cn2cc(CN3[C@@H](c4ccccc4)COc4cc(Br)ccc4S3(=O)=O)nn2)cc1	·	-8	·	0	·	-5
COc1ccc(CN2CCNC(=O)C2CC(=O)NCCCn2cccn2)cc1C (stereo not drawn)	3	-1	-11	-1	1	-4
COC1=C/C(=C/c2c(N)n3nc(CC(=O)N4CCCC4)sc3nc2=O)C=CC1=O	-114	0	-34	-1	18	-6
O=C(C1CCCN1C(=O)c1cccs1)N1CCN(S(=O)(=O)c2ccc(F)cc2)CC1 (stereo not drawn)	8	7	5	0	-1	3
CC1=C(C(=O)OCc2ccccc2)C(c2ccc([N+](=O)[O-])cc2)NC(=O)N1CCCC(=O)O (stereo not drawn)	33*	-2	0	0	-1	-3
CC(C)[C@H](NS(=O)(=O)c1ccc(F)cc1F)C(=O)N1CCC[C@H]1C(=O)NCCc1ccccc1Cl	·	-4	·	1	·	1
CCn1c(=O)c2cc(C(=O)NCCC(C)C)sc2c2ccccc21	-6	6	3	-2	1	-3
C=CCN(CC#CC1=CCCCC1)Cc1ccccc1	·	9	·	0	·	-2
CCN(CC)c1ccc(/C=C(/C#N)c2nc3ccccc3[nH]2)c(OC(C)C)c1	129	1	-219	-1	158*	-3
Cc1cccc(OCCn2c(-c3ccco3)nc3ccccc32)c1	28*	3	8	0	1	-6
CC1=Nc2ccccc2/C1=C/c1c(N)n2c(S(=O)(=O)CC(C)C)nsc2nc1=O	-26	-5	61*	0	-2	-3
Fc1ccccc1C(c1nnnn1C1CCCC1)N1CCN(Cc2ccccc2)CC1 (stereo not drawn)	22*	12	-2	0	10	-4
Cc1cccc(C)c1NC(=O)CSc1nnc(-c2ccoc2C)n1CCc1ccccc1	21*	-2	-4	0	1	-2
O=C(NCC1CCCO1)c1ccc(COc2ccc(F)cc2)o1 (stereo not drawn)	2	1	2	-1	0	8
COc1cccc2c1C(=O)c1c(O)c3c(c(O)c1C2=O)C[C@@](O)(C(=O)CO)C[C@@H]3O[C@H]1C[C@H](N)[C@@H](O)[C@H](C)O1	142	·	-113	·	60*	·
COc1ccc([N+](=O)[O-])cc1N(CC(=O)NCCCOC(C)C)S(C)(=O)=O	-1	14	60*	-1	-2	-6
CC(Oc1cccc(Cl)c1)C(=O)Nc1ccccc1N1CCCCC1 (stereo not drawn)	28*	-3	-15	-1	0	1
CCCCCN1CCCCC(NC(=O)c2cccc(C(F)(F)F)c2)C1=O (stereo not drawn)	·	5	·	0	·	3
CCOC(=O)[C@@H](CCc1ccccc1)N[C@@H](C)C(=O)N1CCC[C@H]1C(=O)O	·	2	·	-1	·	8
COc1ccccc1NS(=O)(=O)c1cc(C(=O)Nc2ccc(S(=O)(=O)Nc3onc(C)c3C)cc2)ccc1C	-5	-6	-9	0	-6	-6
Cc1cn2c(=O)c3ncn(C4OC(CO)C(O)C4O)c3n(C)c2n1 (stereo not drawn)	·	-5	·	4	·	-12
SMILES	NRP1-CendR mod	DDE Tn6 FP inh	CRFR2-BP antag	proKLK7 act	CRFBP-R2 agonist	DDE Tn7 FP inh
N#CC1=C(N)C(C#N)(C#N)[C@H](c2cccnc2)[C@H]2CN(C(=O)OCc3ccccc3)CC=C12	-25	-6	-13	8	1	-1
O=C(NNC(=O)c1ccc2ccccc2c1)c1ccc(Cl)c(Cl)c1	26*	0	-10	0	1	5
N#C/C(=N\Nc1ccccc1Cl)C(=O)c1ccccc1	4	2	85*	0	38	-6
Cc1ccc(C(=O)c2cc([N+](=O)[O-])ccc2N2CCCCC2)c(C)c1	-10	2	-130	0	133*	-2
CC1CN(C(=S)Nc2ccc(F)cc2F)CC(C)O1 (stereo not drawn)	26*	7	5	0	-1	0
O=C1c2ccccc2C(=O)N1CCCCON1C(=O)c2ccccc2C1=O	-16	1	-12	0	-9	1
Cc1cc(C)c(S(=O)(=O)n2ccc3ccccc32)c(C)c1	13	-8	58*	0	-1	-3
CCCCCN1CCCCC(NC(=O)CSc2ccccc2)C1=O (stereo not drawn)	·	-3	·	0	·	0
CC1CCCCN1S(=O)(=O)c1ccc(N(C(=O)c2cnccn2)C(C(=O)NC2CCCC2)c2cccs2)cc1 (stereo not drawn)	-2	6	-38	0	0	0
C=CCN1[C@@H](Cc2ccccc2)COc2cccc(N3CCCC3)c2S1(=O)=O	·	-9	·	0	·	-9
C[C@@H]1CCN(C2CC2)S(=O)(=O)c2ccc(N3CCC[C@@H]3CO)cc2O1	·	7	·	0	·	9
CC(/C=N/Nc1nc(C)cc(C)n1)=C\c1ccc(C(C)C)cc1	-12	-5	61*	1	-2	3
COCCCN1C(=O)[C@H](CC(=O)N2CCCCC2)[C@]2(C(=O)OC)CCCCC=C12	·	3	·	-1	·	-4
Cc1ccc(OCCC(=O)OCC(=O)NCCc2ccccc2)cc1	27*	-2	-1	0	1	2
Fc1cccc(NC(=S)NCc2ccc(Cl)cc2)c1	-2	-1	54*	0	-3	0
COc1ccc(NC(=O)OCCn2c([N+](=O)[O-])cnc2C)cc1	0	-1	3	0	0	-4
CCn1c(Cc2ccccc2)nnc1SCC(=O)c1cccc([N+](=O)[O-])c1	-6	3	-4	0	-1	1
CC(C)c1cc(C(C)C)c(S(=O)(=O)N2CCC(C(=O)NCc3cccs3)CC2)c(C(C)C)c1	·	-4	·	0	·	4
CCN1CCN(Cc2ccc(NC(=O)c3cccc(-c4ccc5nc(NC(=O)C6CC6)sc5n4)c3)cc2C(F)(F)F)CC1	·	-12	·	-8	·	-6
